This is an account of results in ChEMBL document CHEMBL1128478, “Structure-activity relationships of the potent combined endothelin-A/endothelin-B receptor antagonist Ac-DDip16-Leu-Asp-Ile-Ile-Trp21: development of endothelin-B receptor selective antagonists” (J Med Chem, 1995).

Test [1] addresses T1, Endothelin receptor type B (Rattus norvegicus, UniProt P21451).
T1 sequence (P21451 whole entry): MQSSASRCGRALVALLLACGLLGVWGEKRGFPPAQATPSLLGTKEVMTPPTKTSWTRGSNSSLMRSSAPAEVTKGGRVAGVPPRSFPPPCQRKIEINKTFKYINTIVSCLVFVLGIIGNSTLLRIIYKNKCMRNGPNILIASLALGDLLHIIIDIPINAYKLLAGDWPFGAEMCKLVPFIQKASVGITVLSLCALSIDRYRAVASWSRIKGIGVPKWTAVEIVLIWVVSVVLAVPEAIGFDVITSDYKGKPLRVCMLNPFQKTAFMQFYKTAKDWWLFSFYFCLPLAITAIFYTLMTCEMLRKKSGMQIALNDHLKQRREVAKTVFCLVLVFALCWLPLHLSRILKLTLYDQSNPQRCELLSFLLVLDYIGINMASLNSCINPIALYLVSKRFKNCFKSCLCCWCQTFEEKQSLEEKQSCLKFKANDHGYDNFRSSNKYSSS
Description: Binding affinity against endothelin B receptor rat cerebellar membranes.

Test [2] concerns the target T2, Endothelin receptor type B (Homo sapiens, UniProt P24530).
T2 sequence (P24530 whole entry): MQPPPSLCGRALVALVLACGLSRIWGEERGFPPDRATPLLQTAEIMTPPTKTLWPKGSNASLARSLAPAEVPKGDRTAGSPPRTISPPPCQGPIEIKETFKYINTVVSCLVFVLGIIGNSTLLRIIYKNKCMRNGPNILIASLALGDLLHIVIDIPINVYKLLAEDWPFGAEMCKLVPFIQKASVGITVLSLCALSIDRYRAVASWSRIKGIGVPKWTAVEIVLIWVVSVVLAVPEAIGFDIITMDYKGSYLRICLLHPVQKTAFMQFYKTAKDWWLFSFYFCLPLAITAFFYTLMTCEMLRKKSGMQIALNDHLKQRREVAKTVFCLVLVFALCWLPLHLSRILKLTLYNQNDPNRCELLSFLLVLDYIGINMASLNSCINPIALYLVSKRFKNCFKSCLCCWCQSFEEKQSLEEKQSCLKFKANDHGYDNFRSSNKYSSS
Description: Binding affinity measured in CHO cells stably transfected with the human endothelin B receptor. The format is cell-based. In a few lines:
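Membranes come from confluent CHO-K1 clones stably expressing human ETB, grown in DME/F12 with 10% FCS and G418 0.5 mg/mL. Specific binding fitted by nonlinear least squares. Triplicate points per IC50.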

Test [3] is described as follows: Relative affinities for rat endothelin B receptor and human endothelin B receptor. On the set-up: reference not given here.
A short description of test [4]: Relative affinities against endothelin A receptor (rabbit) and endothelin B receptor (rat). On the set-up: reference not given here.
Test [5] has as its target T1, Endothelin receptor type B. Nature of the test: Inhibition of SRTX-6c stimulated arachidonic acid release in CHO cells expressing rat ET- B receptors.
Test [6] deals with T1, Endothelin receptor type B. Description: Inhibition of SRTX-6c stimulated arachidonic acid release in CHO cells expressing recombinant rat ET- B receptors.

Where a name gives a salt, the structure may show the parent alone. Numbered stars: 1 amine (or outer) side, 2 acyl side, 3 side chain; on linkers, the order of the positions; unused ones are H or OH. Square brackets hold non-standard residues; d marks the D form. Peptide text beside a SMILES is read from it. * marks the point of attachment. X3 = O=C([C@@H](N[*:1])C(c1ccccc1)(c1ccccc1)c1ccccc1)[*:2]; X2 = Cc1c(C)c(C)c(C[C@H](N[*:1])C(=O)[*:2])c(C)c1C; Diphenylacetyl = O=C(C(c1ccccc1)c1ccccc1)*; dDip = N[C@@H](C(=O)O)C(c1ccccc1)c1ccccc1; Dip = N[C@H](C(=O)O)C(c1ccccc1)c1ccccc1; Cyclohexanecarbonyl = O=C(C1CCCCC1)*; Suc = O=C(CCC(=O)[*:2])[*:1]; NHcHex = C1CCC(N*)CC1; CO = O=C([*:1])[*:2]; Piv = CC(C)(C)C(=O)*; Propionyl = CCC(=O)*; Tfa = O=C(C(F)(F)F)*; Bz = O=C(c1ccccc1)*; Ms = CS(=O)(=O)* A value given as a limit tells only on which side of the number the result lay.

Consider `CC[C@H](C)[C@H](NC(=O)[C@H](CC(=O)O)NC(=O)[C@H](CCCNC(=N)N)NC(=O)[C@H](NC(C)=O)C(c1ccccc1)c1ccccc1)C(=O)N[C@H](C(=O)N[C@@H](Cc1c[nH]c2ccccc12)C(=O)O)[C@@H](C)CC`, for which the half-inhibitory concentration (IC50) – broadly, the concentration that inhibits the measured activity by half – in test [1] amounted to 10 nM; in test [2] it was 590 nM.
With `CC[C@H](C)[C@H](NC(=O)[C@H](CC(=O)O)NC(=O)[C@H](CCCNC(=N)N)NC(=O)[C@@H](NC(C)=O)C(c1ccccc1)c1ccccc1)C(=O)N[C@H](C(=O)N[C@@H](Cc1c[nH]c2ccccc12)C(=O)O)[C@@H](C)CC`, the Ratio in test [3] is 59.
Turning to `CC[C@H](C)[C@H](NC(=O)[C@H](Cc1ccccc1)NC(=O)[C@H](CC(=O)O)NC(=O)[C@H](CC(C)C)NC(=O)[C@@H](NC(C)=O)C(c1ccccc1)c1ccccc1)C(=O)N[C@@H](Cc1c[nH]c2ccccc12)C(=O)O` (Ac-[Dip]LDFIW-OH), the IC50 in test [1] was 56 nM; in test [2] it was 900 nM. In test [3], the Ratio was 16.
`CC[C@H](C)[C@H](NC(=O)[C@H](CCC(=O)O)NC(=O)[C@H](CC(C)C)NC(=O)[C@@H](NC(C)=O)C(c1ccccc1)c1ccccc1)C(=O)N[C@H](C(=O)N[C@@H](Cc1c[nH]c2ccccc12)C(=O)O)[C@@H](C)CC` (Ac-[Dip]LEIIW-OH): the IC50 in test [1] was determined as 19 nM; in test [2], 1800 nM. The Ratio in test [3] came to 95.
In the same order, the values of `CC[C@H](C)[C@H](NC(=O)[C@H](Cc1ccccc1)NC(=O)[C@H](CC(C)C)NC(=O)[C@@H](NC(C)=O)C(c1ccccc1)c1ccccc1)C(=O)N[C@H](C(=O)N[C@@H](Cc1c[nH]c2ccccc12)C(=O)O)[C@@H](C)CC` (Ac-[Dip]LFIIW-OH) are 60 nM, above 1600 nM and 17.
For `CC[C@H](C)[C@H](NC(=O)[C@H](CC(=O)O)NC(=O)[C@H](CC(C)C)NC(=O)[C@@H](NC(=O)c1ccccc1)C(c1ccccc1)c1ccccc1)C(=O)N[C@H](C(=O)N[C@@H](Cc1c[nH]c2ccccc12)C(=O)O)[C@@H](C)CC` (Bz-[Dip]LDIIW-OH), the half-maximal inhibitory concentration (IC50) in test [1] turned out to be 30 nM; in test [2], 4400 nM; in test [5] it was 290 nM. Moreover, the Ratio worked out at 210 in test [4] and 147 in test [3].
`CC[C@H](C)[C@H](NC(=O)[C@H](CC(=O)O)NC(=O)[C@H](CC(C)C)NC(=O)[C@@H](NC(=O)C1CCCCC1)C(c1ccccc1)c1ccccc1)C(=O)N[C@H](C(=O)N[C@@H](Cc1c[nH]c2ccccc12)C(=O)O)[C@@H](C)CC` (Cyclohexanecarbonyl-[Dip]LDIIW-OH): the figures for the IC50 in test [1] and in test [5] were 350 nM and 560 nM, respectively. Moreover, in test [4], the Ratio was determined as 17.8.
Regarding `CC[C@H](C)[C@H](NC(=O)[C@H](CC(=O)O)NC(=O)[C@H](CC(C)C)NC(=O)[C@@H](NC(=O)C(c1ccccc1)c1ccccc1)C(c1ccccc1)c1ccccc1)C(=O)N[C@H](C(=O)N[C@@H](Cc1c[nH]c2ccccc12)C(=O)O)[C@@H](C)CC` (Diphenylacetyl-[Dip]LDIIW-OH), the values for the IC50 in test [1] and in test [5] were 1300 nM and 9300 nM, respectively. In addition, the Ratio in test [4] was determined as 2.
In test [1], `CC[C@H](C)[C@H](NC(=O)[C@H](CC(=O)O)NC(=O)[C@H](CC(C)C)NC(=O)[C@@H](N)Cc1c(C)c(C)c(C)c(C)c1C)C(=O)N[C@H](C(=O)N[C@@H](Cc1c[nH]c2ccccc12)C(=O)O)[C@@H](C)CC` (H-[X2]LDIIW-OH) showed an IC50 above 10000 nM.
The compound `CC[C@H](C)[C@H](NC(=O)[C@H](CC(=O)O)NC(=O)[C@H](CC(C)C)NC(=O)[C@@H](N)C(c1ccccc1)(c1ccccc1)c1ccccc1)C(=O)N[C@H](C(=O)N[C@@H](Cc1c[nH]c2ccccc12)C(=O)O)[C@@H](C)CC` (H-[X3]LDIIW-OH) showed an IC50 in test [1] of 10000 nM.
On to `CC[C@H](C)[C@H](NC(=O)[C@H](CC(=O)O)NC(=O)[C@H](CC(C)C)NC(=O)[C@H](N)C(c1ccccc1)c1ccccc1)C(=O)N[C@H](C(=O)N[C@@H](Cc1c[nH]c2ccccc12)C(=O)O)[C@@H](C)CC` (H-[dDip]LDIIW-OH), for which, in test [5], the IC50 turned out to be 9200 nM.
For the compound `CC[C@H](C)[C@H](NC(=O)[C@H](CC(=O)O)NC(=O)[C@H](CC(C)C)NC(=O)[C@@H](NS(C)(=O)=O)C(c1ccccc1)c1ccccc1)C(=O)N[C@H](C(=O)N[C@@H](Cc1c[nH]c2ccccc12)C(=O)O)[C@@H](C)CC` (Ms-[Dip]LDIIW-OH), the IC50 in test [1] was found to be 260 nM; in test [6], 1300 nM. Also, the Ratio in test [4] is 2.1.
In the case of `CC[C@H](C)[C@H](NC(=O)[C@H](CC(=O)O)NC(=O)[C@H](CC(C)C)NC(=O)[C@@H](NC(=O)C(C)(C)C)C(c1ccccc1)c1ccccc1)C(=O)N[C@H](C(=O)N[C@@H](Cc1c[nH]c2ccccc12)C(=O)O)[C@@H](C)CC` (Piv-[Dip]LDIIW-OH), the IC50 in test [1] turned out to be 400 nM; in test [5] it was 890 nM. In test [4], the Ratio worked out at 25.
In the case of `CCC(=O)N[C@H](C(=O)N[C@@H](CC(C)C)C(=O)N[C@@H](CC(=O)O)C(=O)N[C@H](C(=O)N[C@H](C(=O)N[C@@H](Cc1c[nH]c2ccccc12)C(=O)O)[C@@H](C)CC)[C@@H](C)CC)C(c1ccccc1)c1ccccc1` (Propionyl-[Dip]LDIIW-OH), the IC50 in test [1] is 260 nM; in test [5], 220 nM. In addition, the Ratio in test [4] was 3.8.
With `CC[C@H](C)[C@H](NC(=O)[C@H](CC(=O)O)NC(=O)[C@H](CC(C)C)NC(=O)[C@@H](NC(=O)CCC(=O)O)C(c1ccccc1)c1ccccc1)C(=O)N[C@H](C(=O)N[C@@H](Cc1c[nH]c2ccccc12)C(=O)O)[C@@H](C)CC` (Suc-[Dip]LDIIW-OH), the IC50 in test [1] is above 10000 nM.
For the compound `CC[C@H](C)[C@H](NC(=O)[C@H](CC(=O)O)NC(=O)[C@H](CC(C)C)NC(=O)[C@@H](NC(=O)C(F)(F)F)C(c1ccccc1)c1ccccc1)C(=O)N[C@H](C(=O)N[C@@H](Cc1c[nH]c2ccccc12)C(=O)O)[C@@H](C)CC` (Tfa-[Dip]LDIIW-OH), the results for the IC50 in test [1] and in test [5] were 600 nM and 290 nM, respectively. Also, the Ratio in test [4] is 0.42.
`CC[C@H](C)[C@H](NC(=O)[C@H](CCCCN)NC(=O)[C@H](CC(C)C)NC(=O)C(NC(C)=O)C(c1ccccc1)c1ccccc1)C(=O)N[C@H](C(=O)N[C@@H](Cc1c[nH]c2ccccc12)C(=O)O)[C@@H](C)CC` (single isomer, unassigned) registered an IC50 in test [2] above 10000 nM.
In the case of `CC[C@H](C)[C@H](NC(=O)[C@H](CC(=O)O)NC(=O)[C@H](CC(C)C)NC(=O)[C@@H](NC(=O)NC)C(c1ccccc1)c1ccccc1)C(=O)N[C@H](C(=O)N[C@@H](Cc1c[nH]c2ccccc12)C(=O)O)[C@@H](C)CC` ({NHMe-CO}-[Dip]LDIIW-OH), the IC50 stood at 140 nM in test [1] and 20 nM in test [5]. The Ratio in test [4] was 6.1.
Take `CC[C@H](C)[C@H](NC(=O)[C@H](CC(=O)O)NC(=O)[C@H](CC(C)C)NC(=O)[C@@H](NC(=O)NC1CCCCC1)C(c1ccccc1)c1ccccc1)C(=O)N[C@H](C(=O)N[C@@H](Cc1c[nH]c2ccccc12)C(=O)O)[C@@H](C)CC` ({NHcHex-CO}-[Dip]LDIIW-OH): the values for the IC50 in test [1] and in test [5] were 68 nM and 210 nM, respectively. The Ratio in test [4] was determined as 29.4.
Take Ac-FFDIIW-OH: the IC50 in test [1] was found to be 20 nM.
